The values below come from ChEMBL document CHEMBL1144382, “Discovery and optimisation of potent, selective, ethanolamine inhibitors of bacterial phenylalanyl tRNA synthetase” (Bioorg Med Chem Lett, 2005).

In experiment [1] the target is T1, Phenylalanine--tRNA ligase alpha subunit (Staphylococcus aureus, UniProt P68849).
T1 sequence (P68849 whole entry): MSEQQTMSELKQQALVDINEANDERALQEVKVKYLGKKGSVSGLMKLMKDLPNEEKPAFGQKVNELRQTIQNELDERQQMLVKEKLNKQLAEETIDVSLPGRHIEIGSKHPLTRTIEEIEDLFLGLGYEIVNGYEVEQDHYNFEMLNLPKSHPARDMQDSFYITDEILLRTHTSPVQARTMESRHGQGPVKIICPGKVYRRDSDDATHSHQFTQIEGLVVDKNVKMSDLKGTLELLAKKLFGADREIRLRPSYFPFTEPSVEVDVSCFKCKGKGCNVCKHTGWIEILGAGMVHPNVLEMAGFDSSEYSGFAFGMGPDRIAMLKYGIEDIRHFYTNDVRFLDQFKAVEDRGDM
Nature of the experiment: Inhibitory concentration against Staphylococcus aureus Phenylalanyl-tRNA synthetase. Summed up: (§1)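 Recombinant bacterial FRS (S. aureus WCUH29 enzyme cloned and overexpressed in E. coli; S. pneumoniae and H. influenzae enzymes overexpressed and purified the same way). IC50 from the full aminoacylation reaction with SPA read-out. Phenylalanine was held at the Km of each enzyme.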

Experiment [2] has as its target T1, Phenylalanine--tRNA ligase alpha subunit. Briefly: Inhibitory concentration against […] Phenylalanyl-tRNA synthetase. The method, boiled down: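 Recombinant S. aureus WCUH29 FRS, cloned and overexpressed in E. coli, then purified. IC50 measured in the full aminoacylation reaction with SPA readout. Phenylalanine set at the enzyme's Km.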
Experiment [3] concerns the target T2, Phenylalanine--tRNA ligase alpha subunit (Haemophilus influenzae (strain ATCC 51907 / DSM 11121 / KW20 / Rd), UniProt P43819). Briefly: Inhibitory concentration against Haemophilus influenzae Phenylalanyl-tRNA synthetase; NI=no inhibition at 300 nM. The method, boiled down: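 Recombinant FRS from the named species, overexpressed in E. coli and purified. IC50 measured in the full aminoacylation reaction with SPA readout. Phenylalanine set at the Km of each enzyme.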

The target in experiment [4] is T2, Phenylalanine--tRNA ligase alpha subunit. Briefly: Inhibitory concentration against Haemophilus influenzae Phenylalanyl-tRNA synthetase. Summed up:
as §1

Experiment [5] deals with T3, Phenylalanine--tRNA ligase alpha subunit (Streptococcus pneumoniae serotype 4 (strain ATCC BAA-334 / TIGR4), UniProt Q97S36).
T3 sequence (Q97S36 whole entry): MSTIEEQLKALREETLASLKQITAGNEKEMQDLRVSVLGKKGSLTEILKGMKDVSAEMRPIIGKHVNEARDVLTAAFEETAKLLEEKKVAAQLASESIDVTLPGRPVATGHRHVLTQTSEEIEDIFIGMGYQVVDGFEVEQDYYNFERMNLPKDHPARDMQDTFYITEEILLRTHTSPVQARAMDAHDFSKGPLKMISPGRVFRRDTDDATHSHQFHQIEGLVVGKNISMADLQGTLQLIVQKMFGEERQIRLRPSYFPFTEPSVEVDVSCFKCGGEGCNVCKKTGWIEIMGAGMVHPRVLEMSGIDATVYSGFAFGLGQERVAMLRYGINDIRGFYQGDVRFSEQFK
Nature of the experiment: Inhibitory concentration against Streptococcus pneumoniae Phenylalanyl-tRNA synthetase. Summed up: as §1

Experiment [6] deals with T4, Phenylalanine--tRNA ligase, mitochondrial (Rattus norvegicus, UniProt Q6AYQ3).
T4 sequence (Q6AYQ3 whole entry): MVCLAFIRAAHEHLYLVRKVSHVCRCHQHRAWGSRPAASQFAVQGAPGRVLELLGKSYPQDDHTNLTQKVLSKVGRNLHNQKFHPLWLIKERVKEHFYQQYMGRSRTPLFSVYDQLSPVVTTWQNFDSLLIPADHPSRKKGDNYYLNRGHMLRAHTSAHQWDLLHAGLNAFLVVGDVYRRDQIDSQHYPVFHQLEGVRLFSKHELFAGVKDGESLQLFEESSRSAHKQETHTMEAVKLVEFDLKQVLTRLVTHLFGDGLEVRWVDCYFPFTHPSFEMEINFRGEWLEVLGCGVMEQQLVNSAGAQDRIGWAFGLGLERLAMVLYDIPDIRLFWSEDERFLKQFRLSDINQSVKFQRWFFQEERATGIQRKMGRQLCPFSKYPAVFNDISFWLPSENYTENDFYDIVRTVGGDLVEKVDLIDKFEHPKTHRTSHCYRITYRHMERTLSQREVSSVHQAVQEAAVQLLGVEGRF
Briefly: Inhibitory concentration against Phenylalanyl-tRNA synthetase from rat liver. Summed up:
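Mammalian FRS isolated from rat liver; IC50 determined to assess selectivity against the bacterial enzyme.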

A word on the IC50: it is the concentration that inhibits the measured activity by half.

T2 sequence (P43819 whole entry): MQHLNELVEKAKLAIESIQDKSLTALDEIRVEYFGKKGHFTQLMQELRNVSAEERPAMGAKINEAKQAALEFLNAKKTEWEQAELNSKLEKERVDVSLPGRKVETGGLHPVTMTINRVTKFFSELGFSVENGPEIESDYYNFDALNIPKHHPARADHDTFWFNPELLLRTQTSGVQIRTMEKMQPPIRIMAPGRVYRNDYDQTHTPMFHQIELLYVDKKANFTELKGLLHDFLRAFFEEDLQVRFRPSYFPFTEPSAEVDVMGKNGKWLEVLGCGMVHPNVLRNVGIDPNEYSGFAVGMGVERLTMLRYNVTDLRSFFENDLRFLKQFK

On to `OC(CNCc1ccccc1)c1cccc(C(F)(F)F)c1` (stereo not given), for which the IC50 in experiment [1] is 160 nM; in experiment [2] it was 160 nM; in experiment [3] it was “No inhibition”. As for `NCCOc1ccccc1CNCC(O)c1cc(Br)cs1` (stereo not given), the IC50 in experiment [1] was determined as 220 nM. In experiment [1], `COc1ccccc1CNCC(O)c1cc(C(F)(F)F)ccc1C(F)(F)F` (stereo not given) came in with an IC50 above 10000 nM. `COc1ccccc1CNCC(O)c1cccc(Br)c1` (stereo not given): the IC50 in experiment [1] was found to be 110 nM. Compound `CN(CCO)C(=O)COc1ccccc1CNCC(O)c1cc(Br)cs1` (stereo not given) gave an IC50 in experiment [1] of 110 nM. As for `COc1ccccc1CNCC(O)c1cccc(OC(F)(F)F)c1` (stereo not given), inhibition in experiment [1] was half-maximal at 190 nM (IC50).

`OC(CNCc1ccccc1OC(F)F)c1cccc(C(F)(F)F)c1` (stereo not given) yielded an IC50 in experiment [1] of 260 nM. Turning to `CNC(=O)CNC(=O)CCOc1ccccc1CNCC(O)c1cc(Br)cs1` (stereo not given), half-maximal inhibition in experiment [1] (IC50) was put at 36 nM. This IC50 is about 7.2-fold lower than that of the compound before. On the same count and under the same terms, as for `COc1ccccc1CNCC(O)c1cccc(C(F)(F)F)c1` (stereo not given), the figure is 160 nM. On to `N#CCOc1ccccc1CNCC(O)c1cc(Br)cs1` (stereo not given), for which the IC50 in experiment [1] was 49 nM. `Cc1ccccc1CNCC(O)c1cccc(C(F)(F)F)c1` (stereo not given) showed an IC50 in experiment [1] of 790 nM. The compound `OCCOc1ccccc1CNCC(O)c1cc(Br)cs1` (stereo not given) returned an IC50 in experiment [1] of 8 nM. In experiment [1], `O=C1c2ccccc2C(=O)N1CCCCOc1ccccc1CNCC(O)c1cc(Br)cs1` (stereo not given) returned a 50% inhibitory concentration (IC50) of 69 nM. In experiment [1], `CNC(=O)CNC(=O)COc1ccccc1CNCC(O)c1cc(Br)cs1` (stereo not given) came in with an IC50 of 120 nM. Against the preceding compound, the IC50 is about 1.7-fold higher. `OC(CNCc1ccccc1Oc1ccccc1)c1cc(Br)cs1` (stereo not given) yielded an IC50 in experiment [1] of 120 nM. With `O=C(O)c1ccccc1CNCC(O)c1cccc(C(F)(F)F)c1` (stereo not given), in experiment [1], the half-inhibitory concentration (IC50) was found to be 2500 nM. For the compound `O=C1c2ccccc2C(=O)N1CCOc1ccccc1CNCC(O)c1cc(Br)cs1` (stereo not given), the midpoint of inhibition in experiment [1], the IC50, lay at 250 nM.

In experiment [1], `OC(CNCc1ccccc1OCc1ccccc1)c1cccc(Cl)c1` (stereo not given) gave an IC50 of 31 nM. This IC50 is about 8.1-fold lower than that of the compound before. `COc1cccc(C(O)CNCc2ccccc2OCc2ccccc2)c1` (stereo not given): the concentration for half-maximal inhibition (IC50) in experiment [1] worked out at 83 nM.

In the case of `CN(CCO)C(=O)CCOc1ccccc1CNCC(O)c1cc(Br)cs1` (stereo not given), the IC50 in experiment [1] is 25 nM. Against the preceding compound, the IC50 is about 3.3-fold lower. The compound `NC(=O)COc1ccccc1CNCC(O)c1cc(Br)cs1` (stereo not given) came in with an IC50 in experiment [1] of 42 nM. In the case of `O=C(O)CCOc1ccccc1CNCC(O)c1cc(Br)cs1` (stereo not given), in experiment [1], the IC50 stood at 58 nM. Regarding `COc1ccccc1CNCC(O)c1cccc(C)c1` (stereo not given), in experiment [1], the IC50 came to 110 nM. Take `C=CCOc1ccccc1CNCC(O)c1cccc(C(F)(F)F)c1` (stereo not given): in experiment [1], the IC50 stood at 58 nM.

`OC(CNCc1ccccc1OCc1ccccc1)c1cccc(I)c1` (stereo not given) returned an IC50 in experiment [1] of 32 nM. This IC50 is about 1.8-fold lower than that of the compound before. In experiment [1], `COc1ccccc1CNCC(O)c1cc(Br)cs1` (stereo not given) showed an IC50 of 50 nM. As to `OC(CNCc1ccccc1OCCN1CCOCC1)c1cc(Br)cs1` (stereo not given), the IC50 in experiment [1] was found to be 18 nM. Regarding `OC(CNCc1ccccc1OCc1nc2ccccc2[nH]1)c1cc(Br)cs1` (stereo not given), the IC50 came out at 26 nM in experiment [1], 150 nM in experiment [4] and 250 nM in experiment [5]. In experiment [1], `CS(=O)(=O)c1ccc(COc2ccccc2CNCC(O)c2cc(Br)cs2)cc1` (stereo not given) yielded an IC50 of 26 nM. The same measure, in the same setting: the value for `OC(CNCc1ccccc1OCc1cccnc1)c1cc(Br)cs1` (stereo not given) was 18 nM; that for `OC(CNCc1ccccc1OCc1ccccc1)c1cccc(C(F)(F)F)c1` (stereo not given) was 50 nM; that for `O=C(O)CCCOc1ccccc1CNCC(O)c1cc(Br)cs1` (stereo not given) was 43 nM.

Take `OC(CNCc1ccccc1OCc1ccccc1)c1cc(Br)cs1` (stereo not given): the IC50 in experiment [1] is 10 nM; in experiment [4] it was 1500 nM; in experiment [5] it was 280 nM.

On to `CN(CCO)C(=O)CCCOc1ccccc1CNCC(O)c1cc(Br)cs1` (stereo not given), for which the IC50 in experiment [1] is 26 nM. With `OCc1cccc(C(O)CNCc2ccccc2OCc2ccccc2)c1` (stereo not given), the half-inhibitory concentration (IC50) in experiment [1] was determined as 570 nM. `C=CCOc1ccccc1CNCC(O)c1cc(Br)cs1` (stereo not given) showed an IC50 in experiment [1] of 18 nM. In experiment [1], `OC(CNCc1ccccc1OCc1ccccn1)c1cc(Br)cs1` (stereo not given) displayed an IC50 of 43 nM. In turn, `NCCCCOc1ccccc1CNCC(O)c1cc(Br)cs1` (stereo not given) yielded an IC50 in experiment [1] of 22 nM. `CNC(=O)CNC(=O)CCCOc1ccccc1CNCC(O)c1cc(Br)cs1` (stereo not given) yielded a half-maximal inhibitory concentration (IC50) in experiment [1] of 30 nM. Consider `COc1ccccc1CNCC(O)c1ccc(C(F)(F)F)cc1` (stereo not given), for which the IC50 in experiment [1] was above 10000 nM. With `OC(CNCc1ccccc1OCc1ccccc1)c1cc(C(F)(F)F)cc(C(F)(F)F)c1` (stereo not given), in experiment [1], the IC50 was above 10000 nM. Compound `COCOc1ccccc1CNCC(O)c1cc(Br)cs1` (stereo not given) displayed an IC50 in experiment [1] of 35 nM.

`CCNC(=O)COc1ccccc1CNCC(O)c1cc(Br)cs1` (stereo not given) had a 50% inhibitory concentration (IC50) in experiment [1] of 32 nM. For the compound `OCCOc1ccccc1CNC[C@@H](O)c1cc(Br)cs1`, the figures for the IC50 in experiment [1], in experiment [4] and in experiment [5] were 3.7 nM, 56 nM and 190 nM, respectively.

Consider `OCCOc1ccccc1CNC[C@H](O)c1cc(Br)cs1`, for which the IC50 in experiment [1], in experiment [4] and in experiment [5] was above 1000 nM throughout.

For `COc1ccccc1CNCC(O)c1ccccc1C(F)(F)F` (stereo not given), in experiment [1], the IC50 was above 10000 nM. With `OC(CNCc1ccccc1OCc1ccncc1)c1cc(Br)cs1` (stereo not given), the IC50 in experiment [1] is 16 nM; in experiment [6], 90000 nM.

Take `Oc1ccccc1CNCC(O)c1cccc(C(F)(F)F)c1` (stereo not given): the IC50 in experiment [1] worked out at 100 nM. In experiment [1], `COc1ccccc1CNCC(O)c1cccc(OCc2ccccc2)c1` (stereo not given) returned an IC50 above 10000 nM.
